# High-throughput results: PubChem, several laboratories
# A selection: hits, their analogues and other compounds. The true share with any hit is near 2.6%.
# MC4R barr agon: agonists of human melanocortin 4 receptor (MC4R) beta-arrestin | P32245 | U2OS MC4R beta-arrestin complementation, luminescence; percent of melanotan II response, DMSO zero | activation, % at 8.9 µM | 360,000 tested, 0.98% active;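 active means activation above a per-plate cutoff, the mean activation of sample wells on that plate plus 3 SD, cut at about 8% in these data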
# MC4R antag cAMP: antagonists of human melanocortin 4 receptor (MC4R); P32245; MC4R-expressing cells, MTII-stimulated cAMP, LANCE TR-FRET; inhibition, % at 6.5 µM; 360,000 tested, 0.48% active; AID 540295;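 active means inhibition above its plate's cutoff, the mean of tested wells on that plate plus 3 SD, cut at about 29% in these data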;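 further: 0% = Melanotan II alone and 100% = Melanotan II plus saturating MCL0020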
#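 Assay system: human MC4R-expressing U2OS cells; reagent: Melanotan II stimulation of cells; dosing: 6.5 µM single dose; timing: compound 30 min, challenge 1 h, detection 1 h; signal: TR-FRET cAMP assay; replicates: one well per compound, no replicates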
# EP2 modulator: modulators of human EP2 prostaglandin E2 receptor; 260,000 tested, 0.83% active; induction, % at 25 µM; EP2-expressing cells, cAMP HTRF FRET, PGE2 co-stimulation; AID 940;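 active means compounds whose cAMP rise, as percent of the full-agonist control response, exceeds 60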;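 further: rat C6 glioma line stably carrying human EP2 under a CMV promoter; the protocol text gives 20 µM as final concentration; 100% = response of wells given 1 µM PGE2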
# Target sequence (P43116 whole entry, looked up): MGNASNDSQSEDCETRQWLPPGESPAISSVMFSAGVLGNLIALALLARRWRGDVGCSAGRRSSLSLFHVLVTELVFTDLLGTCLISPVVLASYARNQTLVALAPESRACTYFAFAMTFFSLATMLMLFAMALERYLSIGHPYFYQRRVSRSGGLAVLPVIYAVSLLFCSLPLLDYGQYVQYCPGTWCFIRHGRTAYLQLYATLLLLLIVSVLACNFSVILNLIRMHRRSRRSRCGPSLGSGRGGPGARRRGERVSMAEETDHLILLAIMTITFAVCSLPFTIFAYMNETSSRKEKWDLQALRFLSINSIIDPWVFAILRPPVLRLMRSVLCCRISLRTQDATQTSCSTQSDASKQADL
# T cell HTS: T cell immune modulators affecting CD8 T cell-vesicle binding; 2C CD8+ T cell-vesicle binding, flow cytometry; stronger effect = lower value; response (vesicle binding), % at 7 µM; 330,000 tested, 0.068% active;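 active means response, share of CD8 T cells binding vesicles, and their 90th percentile fluorescence all below set limits, cut at about 80% in these data, passing the limit was not always enough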;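 further: values below 100% mean blocked vesicle binding to the CD8+ T cells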
#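 Assay system: 2C TCR transgenic mouse naive CD8+ T cells, MACS-purified | Read-out: CD8+ gate FL2 mean fluorescence as % of same-row positive control | Signal: High-throughput flow cytometry with anti-B7-1 and anti-CD8 staining | Timing: Binding step 1.5 h, 37 °C, antibody labelling 20 min, ice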
# EP2 antag: EP2 receptor (human) inhibition; C6 glioma cells expressing human EP2, cAMP TR-FRET; cells stimulated with saturating PGE2; inhibition, % at 25 µM; 260,000 tested, 0.52% active; AID 1422;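 active means percent inhibition above 40 after rounding to a whole number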;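 further: rat C6 glioma host cells with rolipram phosphodiesterase inhibitor present; the protocol text gives 20 µM as final concentration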
# Granule exo inh: blocks lytic granule exocytosis; TALL-104 LAMP-1 surface exposure, flow cytometry; cells stimulated with thapsigargin and PMA; inhibition, % at 10 µM; 360,000 tested, 0.66% active;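 active means inhibition above about 55%, limit read from the data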
# The depositor's hits bear a star; i = inactive; ? = inconclusive; . = not tested or not shown.
SMILES,MC4R barr agon,MC4R antag cAMP,EP2 modulator,T cell HTS,EP2 antag,Granule exo inh
COc1ccc(OC)c(-c2csc(N(C)C(=O)c3cc(OC)c(OC)c(OC)c3)n2)c1,.,.,-13,.,4,.
COc1ccc(C2=CC3=C(Br)C(=O)C(C)(O)C(=O)C3=CO2)cc1 (configuration not stated),1,35*,-29,425,134*,-6
CCOC(=O)Cn1nnnc1CN(Cc1ccccc1)Cc1cc2c(C)cc(C)cc2[nH]c1=O,.,.,65*,.,15,.
COC1=CC(=O)C(O)=C(CCCCCCC/C=C/CCCCCCCC2=C(O)C(=O)C=C(OC)C2=O)C1=O,1,0,.,196,54*,-4
O=C1c2ccccc2C(=O)c2c(Nc3cc4c5c(ccc6c7ccc8c9c(cc(Nc%10cccc%11c%10C(=O)c%10ccccc%10C%11=O)c(c3c56)c97)-c3ccccc3C8=O)C(=O)c3ccccc3-4)cccc21,.,.,2,.,44*,.
Cc1nc2c(c(=O)n1CCC1=CCCCC1)c1nc3ccccc3nc1n2/N=C/c1ccccc1,-2,7,2,303,8,1
N/C(Cc1ccc(Cl)cc1Cl)=N\OC(=O)c1ccc(Br)o1,8.3*,13,-4,550,4,-2
CN(CC(=O)Nc1cccc(F)c1)C(=O)c1sccc1-c1ccccc1,-3,-4,.,.,.,-1
C[N+]1([C@H](CO)Cc2c[nH]c3ccccc23)Cc2ccccc2C1,.,.,19,.,50*,.
O=C(c1cccs1)N1N=C(c2ccc(O)cc2)CC1c1ccccc1 (configuration not stated),0,-4,65*,301,10,-1
Cn1nc([N+](=O)[O-])c(C(C#N)c2nc3ccccc3n2C)c(Cl)c1=O (configuration not stated),0,23,-29,219,11,71*
COCCn1c(=O)[nH]c2cc(C(=O)N3CCN(c4ccccc4F)CC3)ccc2c1=O,-1,0,.,156,.,?
CCCC(=O)Nc1cccc(NC(=O)c2ccc([N+](=O)[O-])o2)c1,.,.,-100,.,42*,.
O=C(CCN1C(=O)COc2ccccc21)N1CCCCC1,0,2,14,148,9,-1
C=C(C)CSc1nc2c(c(=O)n(C)c(=O)n2C)n1Cc1ccc(Cl)cc1,.,.,61*,.,7,.
CCn1c2ccccc2c2cc(NC(=O)c3coc(=O)c(Br)c3)ccc21,0,0,-29,475,3,4
O=S(=O)(/N=C(/Nc1cccc2ccccc12)c1ccccc1)c1ccc(Br)cc1,5,15,.,i,.,47
Cn1cc(S(=O)(=O)NCc2ccco2)c(=O)n(C)c1=O,1,12,-11,775,9,6
O=C(COC(=O)c1cccc2ccccc12)Nc1ncc(C(F)(F)F)cc1Cl,8.7*,-3,13,189,5,2
FC(F)(F)c1cc(Oc2ccccc2)nc(-c2ccccn2)n1,-3,10,8,212,9,-7
Cc1ccc(CNC(=O)c2csc3c2CCCCC3)cc1,4,3,-15,297,5,1
O=C(NC1CCCC1)C1CCCN1C(=O)Nc1ccc(Cl)cc1 (configuration not stated),-2,2,10,0.0*,12,-2
Cc1ccc2sc(N(CCN(C)C)C(=O)c3ccc4ccccc4c3)nc2c1C,-1,5,.,411,.,-3
Cn1c(=O)c(C(=O)NCCc2ccc(Cl)cc2)c(O)c2ccccc21,-2,-2,.,202,.,1
Cc1cc(N/N=C/c2ccc(O)c(C)c2O)nc(-c2ccccc2O)n1,2,9,-7,334,91*,80*
SMILES,MC4R barr agon,MC4R antag cAMP,EP2 modulator,T cell HTS,EP2 antag,Granule exo inh
CC(=O)Oc1ccc(N2C(=O)C3C(C2=O)C2(C)C=CC3(C)O2)cc1 (configuration not stated),.,.,.,714,136*,.
CCCc1ccc(Oc2cn[nH]c2-c2ccc(O)c(C)c2O)cc1,6,10,-17,322,53*,33
O=C1NC(=O)N(c2ccc(F)cc2)C(=O)/C1=C/c1ccco1,.,.,-120,.,53*,.
O=C1Nc2ccccc2C12OCCS2 (configuration not stated),.,.,20,0.0*,9,.
CCOc1ccc(CNS(=O)(=O)c2c(C)nc3scc(C)n3c2=O)cc1OC,-1,-6,.,191,.,8
CCCCNC(=O)N1CCN(C(=O)c2ccco2)CC1,0,3,15,237,8,-1
Cc1ccc(-c2nn(C(C)(C)C)c3ncnc(NS(=O)(=O)c4ccc([N+](=O)[O-])cc4)c23)cc1,-2,4,62*,190,11,2
COc1ccc(CN(C)CC(O)COC(c2ccc(OC)cc2)c2ccc(OC)cc2)cc1 (configuration not stated),5,-4,.,99,.,41
CCN(CC)C(=O)c1nn(Cc2ccccc2)c(=O)c2ccccc12,-1,3,.,214,.,-1
N#Cc1c(SCC(=O)O)nc(-c2ccccc2)c2c1CCCC2,-3,17,43,215,45*,3
COc1ccc(-c2nc(CSCC(=O)N3CCC(C(N)=O)CC3)c(C)o2)cc1OC,-1,-2,19,285,12,-4
O=C(C(=O)N1CCN(C(=O)OCc2ccccc2)CC1)c1cccs1,.,.,.,.,.,-7
Cc1cc(C(F)(F)F)nn1CC(=O)NNC(=S)Nc1ccc(F)cc1,-3,7,-6,176,6,-2
Cc1ccc(CNC(=O)CCCc2cn(C)c3ccccc23)cc1,1,2,.,30,.,-5
COc1ccccc1Nc1nnc(SCc2cc(=O)n3ccsc3n2)s1,-2,16,-42,226,13,-3
Cc1ccc(-n2nnnc2C(Cl)(Cl)c2nnnn2-c2ccc(C)cc2)cc1,-1,-34,-5,628,91*,48
COP(=O)(OC)c1nc(-c2cccc3ccccc23)oc1NCCc1ccccc1,2,-1,46,110,7,1
COC(=O)/C(=C\c1ccc(-c2cc(Cl)ccc2Cl)o1)C(C)=O,.,.,-98,.,50*,.
Cc1cccc(OCC(=O)Nc2ccc(NC(=O)c3ccccc3)cc2)c1,1,0,.,0,.,-9
Cn1nc(C(=O)Nc2ccc(Cl)cc2)cc1C(=O)Nc1ccc(Cl)cc1,-1,-2,.,228,.,0
O=C1c2ccsc2SCCN1Cc1cccc(Cl)c1,1,8,61*,154,10,-6
CC(C)(C)OC(=O)N1CCC(NC(=O)c2[nH]cnc2C(=O)Nc2ccccc2F)CC1,8.3*,8,.,.,.,-3
O=C(NC(=O)c1cccc(F)c1)OC[C@@H]1CCCN2CCCC[C@H]12,0,1,-5,412,11,-9
